ChEMBL document CHEMBL3046066, “Synthesis of new fluorinated Tebufenpyrad analogs with acaricidal activity through regioselective pyrazole formation” (2008)
Calls of active or inactive are those of the source. The calls are words filed in the database; no cut-off is given here.

Assays:
Tetranychus urticae [1] = assay: Acaricidal activity against Tetranychus urticae (two-spotted spider mite) assessed as fertility inhibition at 0.16 g/L measured after 24 hr; assay type: functional
Outline: (§1)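 Each compound was applied as a solution, with active-principle concentration in the assay of 5 g/L (preliminary screen) or 0.16 g/L. Adulticide effect (% adult mortality) and fertility inhibition (%) were scored 24 h, 4 days and 6 days after application.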

Tetranychus urticae [2] = assay: Acaricidal activity against Tetranychus urticae (two-spotted spider mite) assessed as mortality at 0.16 g/L measured after 24 hr; assay type: functional; outline: as §1
Tetranychus urticae [3] = assay: Acaricidal activity against Tetranychus urticae (two-spotted spider mite) assessed as mortality at 5 g/L measured after 6 days; assay type: functional; conditions: 144 h; outline: as §1
Tetranychus urticae [4] = assay: Acaricidal activity against Tetranychus urticae (two-spotted spider mite) assessed as mortality at 5 g/L measured after 24 hr; assay type: functional; outline: as §1
Tetranychus urticae [5] = assay: Acaricidal activity against Tetranychus urticae (two-spotted spider mite) assessed as fertility inhibition at 0.16 g/L measured after 4 days; assay type: functional; conditions: 96 h; outline: as §1
Tetranychus urticae [6] = assay: Acaricidal activity against Tetranychus urticae (two-spotted spider mite) assessed as fertility inhibition at 5 g/L measured after 24 hr; assay type: functional; outline: as §1
Tetranychus urticae [7] = assay: Acaricidal activity against Tetranychus urticae (two-spotted spider mite) assessed as fertility inhibition at 5 g/L measured after 6 days; assay type: functional; conditions: 144 h; outline: as §1
Tetranychus urticae [8] = assay: Acaricidal activity against Tetranychus urticae (two-spotted spider mite) assessed as mortality at 5 g/L measured after 4 days; assay type: functional; conditions: 96 h; outline: as §1
Tetranychus urticae [9] = assay: Acaricidal activity against Tetranychus urticae (two-spotted spider mite) assessed as mortality at 1.5 g/L measured first 4 days; assay type: functional, organism-based
Outline: (§2)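 Solutions at 1.50, 0.67 and 0.16 g/L were applied for a lower-concentration follow-up to the 5 g/L screen. Adult mortality (%) was scored over time after application, including within the first 24 h.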

Tetranychus urticae [10] = assay: Acaricidal activity against Tetranychus urticae (two-spotted spider mite) assessed as fertility inhibition at 0.16 g/L measured after 6 days; assay type: functional; conditions: 144 h; outline: as §1
Tetranychus urticae [11] = assay: Acaricidal activity against Tetranychus urticae (two-spotted spider mite) assessed as mortality at 0.16 g/L measured after 6 days; assay type: functional; conditions: 144 h; outline: as §1
Tetranychus urticae [12] = assay: Acaricidal activity against Tetranychus urticae (two-spotted spider mite) assessed as mortality at 0.16 g/L measured after 4 days; assay type: functional; conditions: 96 h; outline: as §1
Tetranychus urticae [13] = assay: Acaricidal activity against Tetranychus urticae (two-spotted spider mite) assessed as fertility inhibition at 5 g/L measured after 4 days; assay type: functional; conditions: 96 h; outline: as §1
Tetranychus urticae [14] = assay: Acaricidal activity against Tetranychus urticae (two-spotted spider mite) assessed as mortality at 1.5 g/L measured within 24 hr; assay type: functional; outline: as §2
Tetranychus urticae [15] = assay: Acaricidal activity against Tetranychus urticae (two-spotted spider mite) assessed as mortality at 0.67 g/L measured within 24 hr; assay type: functional; outline: as §2

CC(F)c1nn(C)c(C(=O)NCc2ccc(C(C)(C)C)cc2)c1Cl (stereo not given)
inhibition at 160 µg/mL (Tetranychus urticae [1]): 95%
mortality at 160 µg/mL (Tetranychus urticae [2]): 48%
mortality at 5000 µg/mL (Tetranychus urticae [3]): 100%
mortality at 5000 µg/mL (Tetranychus urticae [4]): 70%
inhibition at 160 µg/mL (Tetranychus urticae [5]): 95%
inhibition at 5000 µg/mL (Tetranychus urticae [6]): 100%
inhibition at 5000 µg/mL (Tetranychus urticae [7]): 100%
mortality at 5000 µg/mL (Tetranychus urticae [8]): 75%
Activity (Tetranychus urticae [9]): Active
inhibition at 160 µg/mL (Tetranychus urticae [10]): 96%
mortality at 160 µg/mL (Tetranychus urticae [11]): 66%
mortality at 160 µg/mL (Tetranychus urticae [12]): 44%
inhibition at 5000 µg/mL (Tetranychus urticae [13]): 100%

CC(F)c1cc(C(=O)NCc2ccc(C(C)(C)C)cc2)n(C)n1 (stereo not given)
inhibition at 160 µg/mL (Tetranychus urticae [1]): 68%
mortality at 160 µg/mL (Tetranychus urticae [2]): 16%
mortality at 5000 µg/mL (Tetranychus urticae [3]): 80%
mortality at 5000 µg/mL (Tetranychus urticae [4]): 70%
inhibition at 160 µg/mL (Tetranychus urticae [5]): 91%
inhibition at 5000 µg/mL (Tetranychus urticae [6]): 100%
inhibition at 5000 µg/mL (Tetranychus urticae [7]): 100%
mortality at 5000 µg/mL (Tetranychus urticae [8]): 70%
inhibition at 160 µg/mL (Tetranychus urticae [10]): 94%
mortality at 160 µg/mL (Tetranychus urticae [11]): 10%
mortality at 160 µg/mL (Tetranychus urticae [12]): 10%
inhibition at 5000 µg/mL (Tetranychus urticae [13]): 96%

CCc1nn(C)c(C(=O)NCc2ccc(C(C)(C)C)cc2)c1Cl [TEBUFENPYRAD]
inhibition at 160 µg/mL (Tetranychus urticae [1]): 84%
mortality at 160 µg/mL (Tetranychus urticae [2]): 92%
mortality at 5000 µg/mL (Tetranychus urticae [3]): 100%
mortality at 5000 µg/mL (Tetranychus urticae [4]): 100%
inhibition at 160 µg/mL (Tetranychus urticae [5]): 100%
inhibition at 5000 µg/mL (Tetranychus urticae [6]): 100%
inhibition at 5000 µg/mL (Tetranychus urticae [7]): 100%
mortality at 5000 µg/mL (Tetranychus urticae [8]): 100%
inhibition at 160 µg/mL (Tetranychus urticae [10]): 100%
mortality at 160 µg/mL (Tetranychus urticae [11]): 100%
mortality at 160 µg/mL (Tetranychus urticae [12]): 100%
inhibition at 5000 µg/mL (Tetranychus urticae [13]): 100%

Cn1nc(CC(F)F)c(Cl)c1C(=O)NCc1ccc(C(C)(C)C)cc1
inhibition at 160 µg/mL (Tetranychus urticae [1]): 100%
mortality at 1500 µg/mL (Tetranychus urticae [14]): 100%
mortality at 160 µg/mL (Tetranychus urticae [2]): 80%
mortality at 5000 µg/mL (Tetranychus urticae [3]): 100%
mortality at 5000 µg/mL (Tetranychus urticae [4]): 100%
inhibition at 160 µg/mL (Tetranychus urticae [5]): 100%
inhibition at 5000 µg/mL (Tetranychus urticae [6]): 100%
inhibition at 5000 µg/mL (Tetranychus urticae [7]): 100%
mortality at 5000 µg/mL (Tetranychus urticae [8]): 100%
Activity (Tetranychus urticae [9]): Active
inhibition at 160 µg/mL (Tetranychus urticae [10]): 100%
mortality at 160 µg/mL (Tetranychus urticae [11]): 75%
mortality at 160 µg/mL (Tetranychus urticae [12]): 71%
inhibition at 5000 µg/mL (Tetranychus urticae [13]): 100%

Cn1nc(CC(F)(F)F)c(Cl)c1C(=O)NCc1ccc(C(C)(C)C)cc1
mortality at 5000 µg/mL (Tetranychus urticae [3]): 70%
mortality at 5000 µg/mL (Tetranychus urticae [4]): 25%
inhibition at 5000 µg/mL (Tetranychus urticae [6]): 97%
inhibition at 5000 µg/mL (Tetranychus urticae [7]): 98%
mortality at 5000 µg/mL (Tetranychus urticae [8]): 30%
inhibition at 5000 µg/mL (Tetranychus urticae [13]): 98%

Cn1nc(CCF)c(Cl)c1C(=O)NCc1ccc(C(C)(C)C)cc1
inhibition at 160 µg/mL (Tetranychus urticae [1]): 100%
mortality at 1500 µg/mL (Tetranychus urticae [14]): 100%
mortality at 160 µg/mL (Tetranychus urticae [2]): 96%
mortality at 5000 µg/mL (Tetranychus urticae [3]): 100%
mortality at 5000 µg/mL (Tetranychus urticae [4]): 100%
inhibition at 160 µg/mL (Tetranychus urticae [5]): 100%
mortality at 670 µg/mL (Tetranychus urticae [15]): 96%
inhibition at 5000 µg/mL (Tetranychus urticae [6]): 100%
inhibition at 5000 µg/mL (Tetranychus urticae [7]): 100%
mortality at 5000 µg/mL (Tetranychus urticae [8]): 100%
Activity (Tetranychus urticae [9]): Active
inhibition at 160 µg/mL (Tetranychus urticae [10]): 100%
mortality at 160 µg/mL (Tetranychus urticae [11]): 100%
mortality at 160 µg/mL (Tetranychus urticae [12]): 100%
inhibition at 5000 µg/mL (Tetranychus urticae [13]): 100%

Cn1nc(CC(F)F)cc1C(=O)NCc1ccc(C(C)(C)C)cc1
inhibition at 160 µg/mL (Tetranychus urticae [1]): 96%
mortality at 160 µg/mL (Tetranychus urticae [2]): 59%
mortality at 5000 µg/mL (Tetranychus urticae [3]): 100%
mortality at 5000 µg/mL (Tetranychus urticae [4]): 100%
inhibition at 160 µg/mL (Tetranychus urticae [5]): 100%
inhibition at 5000 µg/mL (Tetranychus urticae [6]): 100%
inhibition at 5000 µg/mL (Tetranychus urticae [7]): 100%
mortality at 5000 µg/mL (Tetranychus urticae [8]): 100%
inhibition at 160 µg/mL (Tetranychus urticae [10]): 98%
mortality at 160 µg/mL (Tetranychus urticae [11]): 10%
mortality at 160 µg/mL (Tetranychus urticae [12]): 14%
inhibition at 5000 µg/mL (Tetranychus urticae [13]): 100%

Cn1nc(C(F)C(F)(F)F)c(Cl)c1C(=O)NCc1ccc(C(C)(C)C)cc1 (stereo not given)
mortality at 5000 µg/mL (Tetranychus urticae [3]): 60%
mortality at 5000 µg/mL (Tetranychus urticae [4]): 10%
inhibition at 5000 µg/mL (Tetranychus urticae [6]): 53%
inhibition at 5000 µg/mL (Tetranychus urticae [7]): 65%
mortality at 5000 µg/mL (Tetranychus urticae [8]): 10%
inhibition at 5000 µg/mL (Tetranychus urticae [13]): 60%
